# Assay results from PMC5518789 (Journal of bone and mineral research : the official journal …, 2017).
# Entries after “also recorded” stand apart in the source; their conditions may differ.
# B1: mCSF: culture factor for osteoclast precursors, R&D Systems (protein, UniProt P07141 33-552, looked up)
# Macrophage colony-stimulating …: KEVSEHCSHMIGNGHLKVLQQLIDSQMETSCQIAFEFVDQEQLDDPVCYLKKAFFLVQDIIDETMRFKDNTPNANATERLQELSNNLNSCFTKDYEEQNKACVRTFHETPLQLLEKIKNFFNETKNLLEKDWNIFTKNCNNSFAKCSSRDVVTKPDCNCLYPKATPSSDPASASPHQPPAPSMAPLAGLAWDDSQRTEGSSLLPSELPLRIEDPGSAKQRPPRSTCQTLESTEQPNHGDRLTEDSQPHPSAGGPVPGVEDILESSLGTNWVLEEASGEASEGFLTQEAKFSPSTPVGGSIQAETDRPRALSASPFPKSTEDQKPVDITDRPLTEVNPMRPIGQTQNNTPEKTDGTSTLREDHQEPGSPHIATPNPQRVSNSATPVAQLLLPKSHSWGIVLPLGELEGKRSTRDRRSPAELEGGSASEGAARPVARFNSIPLTDTGHVEQHEGSSDPQIPESVFHLLVPGIILVLLTVGGLLFYKWKWRSHRDPQTLDSSVGRPEDSSLTQDEDRQVELPV
# B2: RANKL: receptor activator of NF-κB ligand, R&D Systems (protein, UniProt O14788 140-317, looked up)
# Tumor necrosis factor ligand …: IRAEKAMVDGSWLDLAKRSKLEAQPFAHLTINATDIPSGSHKVSLSSWYHDRGWAKISNMTFSNGKLIVNQDGFYYLYANICFRHHETSGDLATEYLQLMVYVTKTSIKIPSSHTLMKGGSTKYWSGNSEFHFYSINVGGFFKLRSGEEISIEVSNPSLLDPDQDATYFGAFKVRDID
# Key:
# PTHrP(1-15)-mAb = assay: Dot blot with PTHrP; format: binding; conditions: nitrocellulose, 100, 10 and 1 ng, chemiluminescence
# Method in brief: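 The test peptide, PTHrP(1-141), PTHrP(1-37), PTH(1-34) and IL-8 were each spotted at 100, 10 and 1 ng onto nitrocellulose under nondenaturing conditions. Blots were probed with an N-terminal PTHrP(1-15) monoclonal antibody and developed by chemiluminescence.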
# [1] = tested on: PTHrP(12-48) polyclonal Ab; assay: Dot blot with PTHrP; format: binding, chicken; conditions: nitrocellulose, nondenaturing, 100, 10 and 1 ng, chemiluminescence
# Method in brief: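 The peptide panel (test peptide, PTHrP(1-141), PTHrP(1-37), PTH(1-34), IL-8) was spotted at 100, 10 and 1 ng on nitrocellulose without denaturation. The probe was a chicken polyclonal IgY raised against the KLH-conjugated test peptide, depleted of PTHrP(1-37) by negative selection and affinity-purified on a test-peptide column. Detection was by chemiluminescence.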
# [2] = tested on: PTHR1 (PTHR1-expressing SaOS2 cells); assay: Competitive cAMP ELISA in SaOS2 cells; format: cell-based, human; conditions: PTH(1-34) 1 and 10 nM, 10 min, IBMX pretreatment, representative of three independent experiments
# Method in brief: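 SaOS2 cells were grown in RPMI 1640 with 10% FBS and antibiotics at 37°C and 5% CO₂, with medium changed every 3 days. Confluent cultures were serum-starved for 6 h, pretreated with IBMX for 15 min, then exposed to ligand for 10 min. Cells were lysed, and cAMP was quantified by a competitive ELISA kit following the manufacturer's protocol.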
# [3] = tested on: PTHR1 (PTHR1-expressing SaOS2 cells); conditions: cited from earlier work
# [4] = tested on: human OCLs and their precursors (PBMCs); assay: Internalization assay in human osteoclasts and precursors; format: cell-based
# Method in brief: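 Thawed human PBMCs were seeded at 500,000 cells/well on chamber slides in alpha-MEM + 10% FBS with mCSF (25 ng/mL) ± RANKL (50 ng/mL) at 37°C, 5% CO₂. On day 7, test peptide (100 nM) was added with serum for 15, 30, 60 or 90 min. Cells were fixed in 4% paraformaldehyde (4°C, 15 min), permeabilised with 0.02% Triton X-100 and blocked with BlokHen 1:10. They were stained with chicken anti-test-peptide antibody plus DAPI, with a no-primary control, and imaged by fluorescence or confocal microscopy.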
# cells (PTHR1-dependent) = conditions: cited from earlier work
# PTHrP(12-48) Ab = assay: Western blot with PTHrP; format: binding, chicken; conditions: SDS-PAGE (12%) immunoblot; PTHrP(12-48) 1 mM, 100 µM, 10 µM; two independent series of experiments
# Method in brief: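 Peptides and IL-8 were run on 12% SDS-PAGE and transferred to nitrocellulose. Blots were blocked for 30 min in BlokHen (1:10 in water), then washed in PBS with 0.05% Tween-20. They were probed with chicken polyclonal IgY (raised against KLH-conjugated PTHrP(12-48) and PEG-precipitated from egg yolk) or a PTHrP(1-15) monoclonal, then a secondary antibody. Detection was by chemiluminescence. Blots were stripped for 30 min at RT and reprobed for IL-8.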
# [5] = tested on: PTHR1 (SaOS2 or any other PTHR1-expressing cell); assay: PTHR1 antagonism of PTHrP; format: cell-based, human; conditions: data not shown
# [6] = tested on: other resident bone and bone marrow cells; assay: Uptake in other resident bone and bone marrow cells; format: cell-based; conditions: in vitro or in vivo; data not shown
# [7] = tested on: mesenchymal lineage cells; assay: Effect on mesenchymal lineage cells; format: cell-based; conditions: in vitro or in vivo; data not shown
# [8] = tested on: human OCL precursors and differentiated OCLs (PBMCs); assay: Cleaved caspase 3; format: cell-based; conditions: for total cells positive for cleaved caspase-3, controls day 0: OCL precursors, vehicle or mCSF without or with RANKL on day 0, 24 h
# Method in brief: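 Frozen human PBMCs were thawed at 37°C and seeded at 500,000 cells/well on chamber slides in alpha-MEM + 10% FBS with mCSF (25 ng/mL) ± RANKL (50 ng/mL) at 37°C, 5% CO₂. Cells were treated 24 h with test peptide (50 nM) or TNFα (200 ng/mL) on day 0 or day 7. They were then fixed, permeabilised and stained with anti-cleaved caspase 3 (Asp175) at 1:400 plus a 1 h secondary, with DAPI nuclei. Positive cells were counted by fluorescence or confocal microscopy.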
# [9] = tested on: human OCL precursors / OCLs (PBMCs); assay: Osteoclastogenesis, TRAP+ MNC count; format: cell-based; conditions: RANKL 50 ng/mL + mCSF 25 ng/mL versus mCSF; day 10; Fig. 3A, p < 0.001
molecule,measurement,setting,value
"IL-8: interleukin 8, control in dot blots",recognition by PTHrP(1-15) mAb,PTHrP(1-15)-mAb,not recognized by either PTHrP Ab
same,recognition by PTHrP(12-48) Ab,[1],not recognized by either PTHrP Ab
"PTHrP(1-141): full-length recombinant PTHrP, gift of Dr. T.J. Martin",recognition by PTHrP(1-15) mAb,PTHrP(1-15)-mAb,recognized an antigen present in full-length PTHrP(1-141)
same,recognition by PTHrP(12-48) Ab,[1],but not PTHrP(1-141)
"PTH(1-34): activates cAMP production via PTHR1, used as a positive control (SVSEIQLMHNLGKHLNSMERVEWLRKKLQDVHNF; Parathyroid hormone; UniProt P01270 32-65, looked up, fragment)",cAMP production (positive control),[2],stimulated cAMP production; also recorded: stimulated the expected increase in cAMP
same,activation of cAMP production via PTHR1 (literature),[3]; 50 nM,activates cAMP production via PTHR1
PTHrP(1-36): PTHR1 ligand to which SaOS2 cells respond [reference compound],SaOS2 response / activation of Gαs,"[3]; SaOS2 cells, 36 (response), 42 (Gαs)",trigger the activation of Gαs
same,internalization into day 7 cells,"[4]; PTHrP(1-36), similar treatment (Supplemental Fig. 2)",no internalization
PTHrP(1-37): N-terminal peptide used in dot blots and ELISA,recognition by PTHrP(1-15) mAb,PTHrP(1-15)-mAb,recognized an antigen present in full-length PTHrP(1-141) as well as PTHrP(1-37)
"PTHrP(67-93): PTHrP fragment shown to translocate into cells (YLTQETNKVETYKEQPLKTPGKKKKGK; Parathyroid hormone-related protein; UniProt P12272 103-129, looked up, fragment)",translocation into cells,cells (PTHR1-dependent),translocate into cells in a PTHR1-dependent fashion
"PTHrP(12-48): unique peptide fragment of parathyroid hormone-related protein (PTHrP); New England Peptides Inc. (GKSIQDLRRRFFLHHLIAEIHTAEIRATSEVSPNSKP; Parathyroid hormone-related protein; UniProt P12272 48-84, looked up, fragment)",recognition by PTHrP(12-48) Ab,PTHrP(12-48) Ab,specifically recognized the 4-kDa PTHrP(12-48); also recorded: specifically recognized by PTHrP(12-48) Ab
same,antagonist or partial antagonist action at PTHR1,[5]; SaOS2 or any other PTHR1-expressing cell,unable to show any significant antagonist or partial antagonist actions
same,antagonism of PTHrP(1-36) agonist activity at PTHR1,[5],nor does PTHrP(12-48) antagonize agonist activity of PTHrP(1-36) at the PTHR1
same,uptake in other resident bone and bone marrow cells,[6],unable to show an effect of PTHrP(12-48) on mesenchymal lineage cells or observe any apparent uptake in other resident bone and bone marrow cells
same,effect on mesenchymal lineage cells,[7],unable to show an effect of PTHrP(12-48) on mesenchymal lineage cells
same,recognition by PTHrP(1-15) mAb,PTHrP(1-15)-mAb,but not PTHrP(12-48)
same,"cleaved caspase 3-positive cells, day 7","[8]; 50 nM, 24 h, cells cultured for 7 days, Fig. 4C, D, p < 0.05",significantly increased the number of cleaved caspase 3-positive cells
same,cleaved caspase 3 increase compared with TNFα,"[8]; PTHrP(12-48) 50 nM versus TNFα 200 ng/ml, 24 h",comparable to the effects observed following treatment with TNFα
same,time to internalization into primary human OCLs and their precursors,"[4]; 100 nM, day 7 cells, immunofluorescence",≤ 60 min
same,internalization into OCLs,"[4]; 100 nM, in presence of serum, day 7 cells, mCSF (25 ng/mL)+RANKL (50 ng/mL), 15, 30, 60 and 90 min, immunofluorescence, three independent experiments",observed in OCLs 60 min after the addition
same,internalization into mononuclear cells (precursors),"[4]; 100 nM, mCSF alone, Fig. 2H panel iv, immunofluorescence",observed in mononuclear cells cultured in the presence of mCSF alone
"PTHrP(94-108): PTHrP fragment shown to translocate into cells (PGKRKEQEKKKRRTR; Parathyroid hormone-related protein; UniProt P12272 130-144, looked up, fragment)",translocation into cells,cells (PTHR1-dependent),translocate into cells in a PTHR1-dependent fashion
B1,"total cells positive for cleaved caspase-3, controls day 0",[8],less than 25%
B2,"number of TRAP+ MNCs, effect of RANKL",[9],significantly increased the number of TRAP+ MNCs
same,"total cells positive for cleaved caspase-3, controls day 0",[8],less than 25%
